Test results from ChEMBL document CHEMBL1165965, “Synthesis and structure-activity relationships of 1,2,3,4-tetrahydropyrido[2,3-b]pyrazines as potent and selective inhibitors of the anaplastic lymphoma kinase” (Bioorg Med Chem, 2010).

Experiments:
[1] = test system: Phosphatidylinositol 4,5-bisphosphate 3-kinase catalytic subunit alpha isoform (Homo sapiens), P42336 [E542K]; assay: Inhibition of PIK3CA E542K mutant at 1 uM
[2] = target: Activin receptor type-2A (Homo sapiens) (UniProt P27037); assay: Inhibition of ACVR2A at 1 uM
Sequence of Activin receptor type-2A (Homo sapiens) (P27037 whole entry): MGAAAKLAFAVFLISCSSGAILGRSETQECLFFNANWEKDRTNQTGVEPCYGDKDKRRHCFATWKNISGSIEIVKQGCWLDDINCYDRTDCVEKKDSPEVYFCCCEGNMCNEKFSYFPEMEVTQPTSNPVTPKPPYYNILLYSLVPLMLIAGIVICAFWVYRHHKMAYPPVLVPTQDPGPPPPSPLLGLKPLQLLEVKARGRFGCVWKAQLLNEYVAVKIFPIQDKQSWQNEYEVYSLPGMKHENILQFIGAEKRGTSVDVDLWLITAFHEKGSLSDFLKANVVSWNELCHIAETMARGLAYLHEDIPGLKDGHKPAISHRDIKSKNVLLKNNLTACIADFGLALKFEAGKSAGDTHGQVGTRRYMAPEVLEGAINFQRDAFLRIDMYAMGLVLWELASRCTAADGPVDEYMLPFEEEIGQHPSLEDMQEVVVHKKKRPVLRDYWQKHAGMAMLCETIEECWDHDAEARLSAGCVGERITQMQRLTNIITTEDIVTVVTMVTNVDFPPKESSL
Procedure, shortened: (§1)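 Ambit KINOMEscan screen at a single concentration across a 250–400 kinase panel, recorded as percent inhibition. Selectivity was expressed as S(90), the fraction of kinases inhibited >90%.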

[3] = target: T1, Aurora kinase C (Homo sapiens) (UniProt Q9UQB9); assay: Inhibition of AURKC at 1 uM; procedure, shortened: as §1
T1 sequence (whole entry): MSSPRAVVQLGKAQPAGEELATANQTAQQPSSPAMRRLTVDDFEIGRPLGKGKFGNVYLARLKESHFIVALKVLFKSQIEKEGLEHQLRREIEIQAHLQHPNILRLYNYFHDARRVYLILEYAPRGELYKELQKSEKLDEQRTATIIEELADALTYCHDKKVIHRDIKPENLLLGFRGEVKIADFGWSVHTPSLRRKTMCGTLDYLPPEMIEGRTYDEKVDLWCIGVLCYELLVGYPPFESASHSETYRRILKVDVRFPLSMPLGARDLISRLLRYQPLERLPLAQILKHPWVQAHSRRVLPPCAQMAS

[4] = target: T2, Serine/threonine-protein kinase BRSK2 (Homo sapiens) (UniProt Q8IWQ3); assay: Inhibition of BRSK2 at 1 uM; procedure, shortened: as §1
T2 sequence (whole entry): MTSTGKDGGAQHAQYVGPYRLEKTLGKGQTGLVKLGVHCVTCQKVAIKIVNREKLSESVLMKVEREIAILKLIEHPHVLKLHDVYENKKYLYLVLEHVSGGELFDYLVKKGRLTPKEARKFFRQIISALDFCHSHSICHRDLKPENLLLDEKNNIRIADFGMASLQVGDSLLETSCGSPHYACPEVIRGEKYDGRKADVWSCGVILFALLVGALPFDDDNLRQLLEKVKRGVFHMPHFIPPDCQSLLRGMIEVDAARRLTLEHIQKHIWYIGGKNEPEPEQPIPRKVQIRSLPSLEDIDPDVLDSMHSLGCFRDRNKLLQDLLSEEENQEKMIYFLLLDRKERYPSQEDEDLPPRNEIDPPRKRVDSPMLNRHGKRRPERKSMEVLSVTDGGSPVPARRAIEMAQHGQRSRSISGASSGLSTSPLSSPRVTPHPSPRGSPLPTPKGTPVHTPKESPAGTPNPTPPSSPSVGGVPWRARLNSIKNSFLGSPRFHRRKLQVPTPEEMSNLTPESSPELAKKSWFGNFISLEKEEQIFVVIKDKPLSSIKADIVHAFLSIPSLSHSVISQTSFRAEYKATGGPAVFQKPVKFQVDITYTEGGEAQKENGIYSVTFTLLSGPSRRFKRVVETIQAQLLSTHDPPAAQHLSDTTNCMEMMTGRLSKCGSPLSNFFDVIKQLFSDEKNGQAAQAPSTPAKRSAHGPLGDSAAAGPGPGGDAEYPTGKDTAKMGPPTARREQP

[5] = target: Epidermal growth factor receptor (Homo sapiens) (UniProt P04626+P00533+Q15303+P21860); assay: Inhibition of EGFR L747-E749del, A750P mutant at 1 uM; assay type: protein assay
Procedure, shortened: (§2)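 Single-concentration screen using Ambit Bioscience KINOMEscan technology across a panel of 250–400 kinases. Per-kinase inhibition from this screen was summarized as S(90), the fraction of kinases inhibited by more than 90%.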

[6] = target: T3, Ephrin type-B receptor 1 (Homo sapiens) (UniProt P54762); assay: Inhibition of EPHB1 at 1 uM; procedure, shortened: as §2
T3 sequence (whole entry): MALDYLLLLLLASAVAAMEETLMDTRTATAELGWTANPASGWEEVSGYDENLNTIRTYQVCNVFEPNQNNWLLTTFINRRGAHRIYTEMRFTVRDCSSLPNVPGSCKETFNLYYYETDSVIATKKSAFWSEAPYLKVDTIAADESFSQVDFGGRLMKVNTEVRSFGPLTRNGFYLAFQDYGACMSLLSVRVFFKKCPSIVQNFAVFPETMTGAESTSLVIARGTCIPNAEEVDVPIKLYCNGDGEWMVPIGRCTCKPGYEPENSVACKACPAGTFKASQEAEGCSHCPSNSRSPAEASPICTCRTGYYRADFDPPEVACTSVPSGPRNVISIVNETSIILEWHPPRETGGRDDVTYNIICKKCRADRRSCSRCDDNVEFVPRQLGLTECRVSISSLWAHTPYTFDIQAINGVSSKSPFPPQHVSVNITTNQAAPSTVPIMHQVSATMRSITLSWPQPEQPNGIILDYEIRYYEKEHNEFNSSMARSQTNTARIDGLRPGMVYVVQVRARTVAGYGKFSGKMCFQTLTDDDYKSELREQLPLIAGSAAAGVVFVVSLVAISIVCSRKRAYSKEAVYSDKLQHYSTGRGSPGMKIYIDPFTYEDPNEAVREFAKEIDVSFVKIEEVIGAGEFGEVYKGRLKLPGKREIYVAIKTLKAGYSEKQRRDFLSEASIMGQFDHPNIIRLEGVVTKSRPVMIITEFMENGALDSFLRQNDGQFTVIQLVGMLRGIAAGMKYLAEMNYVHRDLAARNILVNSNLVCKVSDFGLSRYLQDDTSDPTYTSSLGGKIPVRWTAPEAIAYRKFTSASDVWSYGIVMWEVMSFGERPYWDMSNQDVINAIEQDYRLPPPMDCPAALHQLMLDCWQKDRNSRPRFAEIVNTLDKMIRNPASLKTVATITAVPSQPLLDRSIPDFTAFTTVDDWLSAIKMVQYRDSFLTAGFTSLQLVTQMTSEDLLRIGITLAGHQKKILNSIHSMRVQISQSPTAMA

[7] = target: Fibroblast growth factor receptor 4 (Homo sapiens) (UniProt P22455); assay: Inhibition of FGFR4 at 1 uM
Sequence of Fibroblast growth factor receptor 4 (Homo sapiens) (P22455 22-802 limits assumed): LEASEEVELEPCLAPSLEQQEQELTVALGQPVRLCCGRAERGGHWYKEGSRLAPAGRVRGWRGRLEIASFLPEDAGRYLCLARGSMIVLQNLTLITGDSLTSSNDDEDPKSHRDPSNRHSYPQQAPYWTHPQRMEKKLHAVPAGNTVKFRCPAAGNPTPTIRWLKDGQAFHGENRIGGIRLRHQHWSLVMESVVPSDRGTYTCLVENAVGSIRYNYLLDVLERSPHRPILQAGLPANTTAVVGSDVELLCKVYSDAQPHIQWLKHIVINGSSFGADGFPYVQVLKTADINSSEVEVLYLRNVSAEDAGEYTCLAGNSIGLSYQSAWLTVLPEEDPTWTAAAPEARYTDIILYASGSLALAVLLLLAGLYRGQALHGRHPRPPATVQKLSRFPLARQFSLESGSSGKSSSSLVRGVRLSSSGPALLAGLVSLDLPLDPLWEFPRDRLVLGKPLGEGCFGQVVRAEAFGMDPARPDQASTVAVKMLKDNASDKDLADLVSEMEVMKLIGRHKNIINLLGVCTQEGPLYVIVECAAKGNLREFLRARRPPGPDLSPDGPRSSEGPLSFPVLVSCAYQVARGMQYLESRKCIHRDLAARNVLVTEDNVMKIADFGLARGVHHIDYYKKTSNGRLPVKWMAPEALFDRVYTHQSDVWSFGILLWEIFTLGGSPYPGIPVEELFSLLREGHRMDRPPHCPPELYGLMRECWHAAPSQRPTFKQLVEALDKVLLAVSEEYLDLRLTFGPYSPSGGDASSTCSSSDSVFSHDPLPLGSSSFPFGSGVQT
Procedure, shortened: (§3)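 Single-concentration screen on the Ambit KINOMEscan platform, run against a panel of 250–400 kinases. Per-kinase inhibition was also summarized as S(90), the fraction of kinases inhibited by more than 90%.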

[8] = target: Receptor-type tyrosine-protein kinase FLT3 (Homo sapiens) (UniProt P36888); assay: Inhibition of FLT3 at 1 uM; procedure, shortened: as §3
Sequence of Receptor-type tyrosine-protein kinase FLT3 (Homo sapiens) (P36888 whole entry): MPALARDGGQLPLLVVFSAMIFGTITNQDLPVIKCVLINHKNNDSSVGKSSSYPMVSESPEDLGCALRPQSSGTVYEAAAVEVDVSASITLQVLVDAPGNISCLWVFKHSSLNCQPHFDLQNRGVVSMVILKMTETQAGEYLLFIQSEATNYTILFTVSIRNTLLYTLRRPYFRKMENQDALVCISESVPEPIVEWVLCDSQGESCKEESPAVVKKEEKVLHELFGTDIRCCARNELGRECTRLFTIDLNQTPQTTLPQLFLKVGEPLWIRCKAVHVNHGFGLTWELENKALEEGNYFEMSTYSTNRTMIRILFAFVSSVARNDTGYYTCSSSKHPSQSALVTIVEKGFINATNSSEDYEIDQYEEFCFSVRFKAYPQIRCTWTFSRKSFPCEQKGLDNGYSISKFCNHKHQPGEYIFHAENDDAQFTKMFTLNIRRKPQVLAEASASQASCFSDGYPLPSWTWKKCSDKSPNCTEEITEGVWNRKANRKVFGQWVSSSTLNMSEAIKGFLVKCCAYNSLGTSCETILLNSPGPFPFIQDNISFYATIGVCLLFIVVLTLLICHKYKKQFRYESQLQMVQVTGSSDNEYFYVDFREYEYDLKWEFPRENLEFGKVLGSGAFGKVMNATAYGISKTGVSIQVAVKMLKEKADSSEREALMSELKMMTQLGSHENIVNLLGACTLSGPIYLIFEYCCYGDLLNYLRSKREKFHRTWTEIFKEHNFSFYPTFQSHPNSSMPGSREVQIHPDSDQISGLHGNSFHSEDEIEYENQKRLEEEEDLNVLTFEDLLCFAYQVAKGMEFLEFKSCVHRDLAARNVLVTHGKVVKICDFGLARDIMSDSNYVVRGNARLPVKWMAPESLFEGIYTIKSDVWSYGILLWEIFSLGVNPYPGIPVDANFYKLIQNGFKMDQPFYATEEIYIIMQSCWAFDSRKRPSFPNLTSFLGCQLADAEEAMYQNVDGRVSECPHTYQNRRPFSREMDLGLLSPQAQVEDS

[9] = target: Homeodomain-interacting protein kinase 1 (Homo sapiens) (UniProt Q86Z02); assay: Inhibition of HIPK1 at 1 uM; procedure, shortened: as §3
Sequence of Homeodomain-interacting protein kinase 1 (Homo sapiens) (Q86Z02 whole entry, looked up): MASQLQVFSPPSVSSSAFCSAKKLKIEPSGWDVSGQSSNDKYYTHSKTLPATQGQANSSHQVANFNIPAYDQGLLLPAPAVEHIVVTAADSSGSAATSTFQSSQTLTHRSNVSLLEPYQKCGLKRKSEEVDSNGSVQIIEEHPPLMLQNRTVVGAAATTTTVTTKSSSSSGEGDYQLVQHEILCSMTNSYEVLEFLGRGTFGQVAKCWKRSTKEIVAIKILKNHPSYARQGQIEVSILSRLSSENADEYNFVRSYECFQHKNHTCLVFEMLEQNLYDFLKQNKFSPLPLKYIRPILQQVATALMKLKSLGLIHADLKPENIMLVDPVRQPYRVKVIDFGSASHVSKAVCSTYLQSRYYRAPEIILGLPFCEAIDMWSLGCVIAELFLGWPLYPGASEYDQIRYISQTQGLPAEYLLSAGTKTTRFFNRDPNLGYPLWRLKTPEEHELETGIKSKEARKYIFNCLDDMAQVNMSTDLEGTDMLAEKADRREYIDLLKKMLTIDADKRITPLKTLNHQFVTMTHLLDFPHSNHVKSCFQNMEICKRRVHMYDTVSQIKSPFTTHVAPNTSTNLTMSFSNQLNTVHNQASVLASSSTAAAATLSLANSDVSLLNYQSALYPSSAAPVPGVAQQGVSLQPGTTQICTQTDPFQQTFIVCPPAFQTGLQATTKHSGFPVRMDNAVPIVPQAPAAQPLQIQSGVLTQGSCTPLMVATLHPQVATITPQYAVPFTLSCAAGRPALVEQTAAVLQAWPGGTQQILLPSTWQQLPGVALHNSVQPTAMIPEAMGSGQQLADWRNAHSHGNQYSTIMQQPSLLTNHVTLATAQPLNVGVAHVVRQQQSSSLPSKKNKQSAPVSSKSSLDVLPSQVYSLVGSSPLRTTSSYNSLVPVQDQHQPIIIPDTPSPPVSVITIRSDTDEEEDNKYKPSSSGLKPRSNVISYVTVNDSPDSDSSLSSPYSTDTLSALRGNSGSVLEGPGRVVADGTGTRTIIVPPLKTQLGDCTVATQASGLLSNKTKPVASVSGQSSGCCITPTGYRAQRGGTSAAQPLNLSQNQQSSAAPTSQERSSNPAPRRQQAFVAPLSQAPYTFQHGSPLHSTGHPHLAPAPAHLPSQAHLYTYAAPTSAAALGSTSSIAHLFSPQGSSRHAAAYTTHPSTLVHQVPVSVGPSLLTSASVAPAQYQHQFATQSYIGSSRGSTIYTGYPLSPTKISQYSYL

Sequence of Phosphatidylinositol 4,5-bisphosphate 3-kinase catalytic subunit alpha isoform (Homo sapiens), P42336 [E542K] (P42336 whole entry E542K, canonical isoform): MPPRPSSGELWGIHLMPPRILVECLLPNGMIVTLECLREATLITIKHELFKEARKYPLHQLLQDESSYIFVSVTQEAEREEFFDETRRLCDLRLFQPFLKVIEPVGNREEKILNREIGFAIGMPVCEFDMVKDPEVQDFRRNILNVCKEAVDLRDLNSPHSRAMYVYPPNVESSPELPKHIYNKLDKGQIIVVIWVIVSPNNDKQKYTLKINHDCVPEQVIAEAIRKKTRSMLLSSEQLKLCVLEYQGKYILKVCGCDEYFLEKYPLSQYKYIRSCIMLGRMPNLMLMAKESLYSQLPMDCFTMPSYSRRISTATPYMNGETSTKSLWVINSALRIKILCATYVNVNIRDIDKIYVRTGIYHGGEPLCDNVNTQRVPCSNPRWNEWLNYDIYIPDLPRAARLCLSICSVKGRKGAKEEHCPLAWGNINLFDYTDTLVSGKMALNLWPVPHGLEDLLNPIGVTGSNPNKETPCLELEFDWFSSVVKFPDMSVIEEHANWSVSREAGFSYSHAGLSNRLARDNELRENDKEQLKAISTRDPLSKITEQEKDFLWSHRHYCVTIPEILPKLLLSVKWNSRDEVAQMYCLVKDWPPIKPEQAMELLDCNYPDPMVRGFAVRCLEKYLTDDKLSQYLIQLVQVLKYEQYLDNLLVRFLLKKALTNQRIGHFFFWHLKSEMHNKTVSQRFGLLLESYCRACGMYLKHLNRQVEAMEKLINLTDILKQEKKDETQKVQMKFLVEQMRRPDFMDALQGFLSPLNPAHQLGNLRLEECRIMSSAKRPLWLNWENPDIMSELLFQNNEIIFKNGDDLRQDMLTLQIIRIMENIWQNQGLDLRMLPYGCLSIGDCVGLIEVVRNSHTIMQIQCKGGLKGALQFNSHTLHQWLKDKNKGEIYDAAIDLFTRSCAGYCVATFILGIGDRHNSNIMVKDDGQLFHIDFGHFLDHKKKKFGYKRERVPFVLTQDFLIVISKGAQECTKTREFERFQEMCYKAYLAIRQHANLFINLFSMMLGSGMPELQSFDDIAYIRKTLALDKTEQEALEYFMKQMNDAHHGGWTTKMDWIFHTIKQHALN

| Compound | inhibition [1] [%] | inhibition [2] [%] | inhibition [3] [%] | inhibition [4] [%] | inhibition [5] [%] | inhibition [6] [%] | inhibition [7] [%] | inhibition [8] [%] | inhibition [9] [%] |
| --- | --- | --- | --- | --- | --- | --- | --- | --- | --- |
| CN1CCN(c2ccc(-c3cnc4c(c3)N(Cc3cc(Cl)ccc3Cl)CCN4)cn2)CC1 | < 50 | < 50 | < 50 | < 50 | < 50 | < 50 | < 50 | 90 | < 50 |
| CN1CCN(c2ccc(-c3cnc4c(c3)N(Cc3cc(Cl)ccc3C(F)(F)F)CCN4)cn2)CC1 | < 50 | < 50 | < 50 | < 50 | < 50 | < 50 | < 50 | 88 | < 50 |
| CN1CCN(c2ccc(-c3cnc4c(c3)N(Cc3c(F)ccc(F)c3Cl)CCN4)cn2)CC1 | < 50 | < 50 | < 50 | < 50 | < 50 | < 50 | < 50 | < 50 | 70 |
| O=C(c1ccc(-c2cnc3c(c2)N(Cc2cc(Cl)ccc2C(F)(F)F)CCN3)cc1)N1CCC(N2CCCC2)CC1 |  | < 50 | 96.9 | 63.8 | < 50 | < 50 | < 50 | 99.3 | < 50 |
| COC1CCN(C(=O)c2ccc(-c3cnc4c(c3)N(Cc3cc(Cl)ccc3C(F)(F)F)CCN4)cc2)CC1 |  | < 50 | 79.5 | < 50 | < 50 | < 50 | < 50 | 80.7 | < 50 |
| FC(F)(F)c1ccc(Cl)cc1CN1CCNc2ncc(-c3ccnc(N4CCNCC4)c3)cc21 | < 50 | < 50 | 92 | < 50 | < 50 | < 50 | < 50 | 95 | < 50 |
| CN1CCN(c2ccc(-c3cnc4c(c3)N(Cc3cc(F)ccc3F)CCN4)cn2)CC1 | < 50 | < 50 | < 50 | < 50 | < 50 | < 50 | < 50 | 64 | 72.2 |
| O=C(c1ccc(-c2cnc3c(c2)N(Cc2cc(Cl)ccc2C(F)(F)F)CCN3)cc1)N1CCCCC1 |  | < 50 | < 50 | < 50 | < 50 | < 50 | < 50 | < 50 | < 50 |
| CC(=O)N1CCN(c2cc(-c3cnc4c(c3)N(Cc3cc(Cl)ccc3C(F)(F)F)CCN4)ccn2)CC1 | < 50 | < 50 | 89 | < 50 | < 50 | < 50 | < 50 | 83 | < 50 |
| O=C(O)c1ccc(-c2cnc3c(c2)N(Cc2cc(Cl)ccc2C(F)(F)F)CCN3)cc1 |  | < 50 | < 50 | < 50 | < 50 | < 50 | < 50 | < 50 | < 50 |
